3 molecules from ChEMBL document CHEMBL1147858, “Short-chain 3-ketoceramides, strong apoptosis inducers against human leukemia HL-60 cells” (Bioorg Med Chem, 2007) can be followed below.

Common to all, as to assay type: functional, cell-based
Common to all, as to details: Homo sapiens

For assay [1], the system named is HL-60. As to the kind of experiment: Effect on apoptosis in HL60 cells assessed as mitochondrial cytochrome C release at 5 uM by Western blot analysis. An outline of the steps:
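HL-60 cells (6 × 10^6 cells/mL) treated for various periods, ethanol vehicle; PBS-washed, Dounce-homogenized in HEPES/KCl/EDTA/EGTA/DTT buffer with protease inhibitors; 1000g spin removes nuclei/heavy membranes, mitochondria-rich fraction pelleted, supernatant spun at 100,000g for cytosol; both fractions immunoblotted with anti-cytochrome c.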
Background: Immunoblotting shows a protein as a band on a membrane.

Assay [2] concerns HL-60. Put plainly: Induction of apoptosis in HL60 cells assessed as DNA fragmentation at 5uM. An outline of the steps:
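HL-60 cells (2 × 10^6 cells/2 mL) exposed for various periods, ethanol vehicle; lysed in Tris/EDTA/0.5% Triton X-100, soluble lysate treated with RNase A (0.2 mg/mL, 1 h, 37 °C) then proteinase K (0.2 mg/mL, 50 °C, 30 min); DNA isopropanol-precipitated overnight at −20 °C, run on 2.0% agarose at 50 V, ethidium bromide stained, UV visualized.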

In assay [3] the test system is HL-60. As to the kind of experiment: Antileukemic effect against HL60 cells assessed as cell survival at 1 uM after 6 hrs by MTT assay relative to C2-Cer. In short, it runs like this: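 Serum-free RPMI 1640 HL-60 suspension (0.4–1 × 10^6 cells/mL after two washes), […] per well; compounds added from ethanol stocks (1–20 mM), final EtOH 0.1%, vehicle control 0.1% EtOH; 6 h exposure; MTT (10 µL of 5 mg/mL) added 2 h before end; formazan dissolved with 0.04 M HCl in isopropanol.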

Assay [4] concerns HL-60. Put plainly: Effect on apoptosis in HL60 cells assessed as caspase-3 activation at 5 uM by Western blot analysis. An outline of the steps: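 HL-60 cells exposed 2–6 h (also 30–90 min) to compound, ethanol vehicle (final EtOH 0.1%); cells pelleted, PBS-washed twice, lysed in urea/SDS/β-mercaptoethanol buffer, boiled 3 min, run on 14% SDS-PAGE, PVDF blot probed with rabbit polyclonal anti-caspase-3 and alkaline phosphatase-coupled goat anti-rabbit; pro- versus active caspase-3 bands read.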

The source made the active and inactive calls. No cut-off for these calls is given here.

In the case of `CCCCCCCCCCCCC/C=C/C(=O)[C@H](CO)NC(C)=O`, the outcome in the assay on HL-60 [1], in the assay with HL-60 [2], in the assay with HL-60 [3] and with HL-60 [4] was Active.

Take `CCCCCCCCCCCCC/C=C/C(=O)[C@H](COC)NC(C)=O`: the result in the assay on HL-60 [1], in the assay with HL-60 [2], in the assay with HL-60 [3] and in the assay on HL-60 [4] was Active.

Take `CCCCCCCCCCC/C=C/C=C/C(=O)[C@H](CO)NC(C)=O`: the outcome with HL-60 [1] and in the assay with HL-60 [4] was Active. Besides, in the assay with HL-60 [3], the outcome was inactive.
